The M2OR odorant receptor database

What was measured:
Details in all cases: stereoisomer not certain
OR4D1 (Homo sapiens) = OR4D1 (Homo sapiens) (UniProt Q15615)
How it was run: (§1)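 Transient luciferase assays in mammalian cell lines were common, though methods varied by source. The values come from published papers and their supplementary material, with extra details from the original authors when needed. Responsive refers to a measured signal the original authors judged statistically different from baseline, and non-responsive (inactive) to the remainder.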

OR4D10 (Homo sapiens) = OR4D10 (Homo sapiens) (UniProt Q8NGI6)
Chain of OR4D10 (Homo sapiens) (Q8NGI6 whole entry): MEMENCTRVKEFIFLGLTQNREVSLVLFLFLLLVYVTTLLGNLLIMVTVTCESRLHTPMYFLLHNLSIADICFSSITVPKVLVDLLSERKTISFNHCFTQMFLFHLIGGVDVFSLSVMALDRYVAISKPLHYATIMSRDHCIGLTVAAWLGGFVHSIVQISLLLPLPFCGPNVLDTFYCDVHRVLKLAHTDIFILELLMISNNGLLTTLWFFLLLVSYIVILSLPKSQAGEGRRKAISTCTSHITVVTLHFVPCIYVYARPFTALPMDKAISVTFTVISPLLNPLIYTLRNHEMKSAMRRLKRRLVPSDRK
How it was run: as §1

OR4D11 (Homo sapiens) = OR4D11 (Homo sapiens) (UniProt Q8NGI4)
Chain of OR4D11 (Homo sapiens) (Q8NGI4 whole entry): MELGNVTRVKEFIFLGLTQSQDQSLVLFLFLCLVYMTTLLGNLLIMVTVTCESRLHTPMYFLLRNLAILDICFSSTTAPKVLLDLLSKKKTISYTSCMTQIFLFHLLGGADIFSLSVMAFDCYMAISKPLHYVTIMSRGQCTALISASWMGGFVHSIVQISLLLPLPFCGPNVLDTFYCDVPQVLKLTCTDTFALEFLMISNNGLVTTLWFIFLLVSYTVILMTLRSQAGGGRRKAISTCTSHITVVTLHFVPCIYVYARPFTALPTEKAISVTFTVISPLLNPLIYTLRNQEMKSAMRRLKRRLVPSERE
How it was run: as §1

OR4D2 (Homo sapiens) = OR4D2 (Homo sapiens) (UniProt P58180)
Chain of OR4D2 (Homo sapiens) (P58180 whole entry): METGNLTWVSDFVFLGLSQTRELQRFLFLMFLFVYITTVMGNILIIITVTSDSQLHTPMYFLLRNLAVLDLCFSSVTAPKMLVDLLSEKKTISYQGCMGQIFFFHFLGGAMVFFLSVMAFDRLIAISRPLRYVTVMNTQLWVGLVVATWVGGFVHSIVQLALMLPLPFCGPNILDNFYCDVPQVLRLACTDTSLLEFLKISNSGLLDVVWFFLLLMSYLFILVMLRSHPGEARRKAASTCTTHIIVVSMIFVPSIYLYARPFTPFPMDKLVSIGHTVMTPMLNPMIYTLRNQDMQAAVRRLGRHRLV
How it was run: as §1

OR4D5 (Homo sapiens) = OR4D5 (Homo sapiens) (UniProt Q8NGN0)
Chain of OR4D5 (Homo sapiens) (Q8NGN0 whole entry): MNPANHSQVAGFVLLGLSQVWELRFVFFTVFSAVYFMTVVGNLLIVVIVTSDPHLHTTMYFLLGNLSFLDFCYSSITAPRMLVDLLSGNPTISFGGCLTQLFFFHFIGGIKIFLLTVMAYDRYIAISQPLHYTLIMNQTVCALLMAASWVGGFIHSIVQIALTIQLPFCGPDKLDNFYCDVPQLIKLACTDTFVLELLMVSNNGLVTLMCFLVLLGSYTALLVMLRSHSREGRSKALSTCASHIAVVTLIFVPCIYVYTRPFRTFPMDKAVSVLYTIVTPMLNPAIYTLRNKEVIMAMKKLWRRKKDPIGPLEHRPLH
How it was run: as §1

OR4CD V133I = test system: OR4CD V133I
Chain of OR4CD V133I (as listed by the source, stated change not applied): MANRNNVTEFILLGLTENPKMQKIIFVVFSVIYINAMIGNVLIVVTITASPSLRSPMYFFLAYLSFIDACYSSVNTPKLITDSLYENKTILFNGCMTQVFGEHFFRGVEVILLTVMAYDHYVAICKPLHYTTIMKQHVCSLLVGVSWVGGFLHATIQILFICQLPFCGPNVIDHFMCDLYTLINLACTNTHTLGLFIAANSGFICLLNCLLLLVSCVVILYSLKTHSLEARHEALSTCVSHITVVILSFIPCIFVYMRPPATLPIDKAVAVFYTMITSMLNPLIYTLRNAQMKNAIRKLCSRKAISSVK
How it was run: as §1

OR4CF = test system: OR4CF
Chain of OR4CF (as listed by the source): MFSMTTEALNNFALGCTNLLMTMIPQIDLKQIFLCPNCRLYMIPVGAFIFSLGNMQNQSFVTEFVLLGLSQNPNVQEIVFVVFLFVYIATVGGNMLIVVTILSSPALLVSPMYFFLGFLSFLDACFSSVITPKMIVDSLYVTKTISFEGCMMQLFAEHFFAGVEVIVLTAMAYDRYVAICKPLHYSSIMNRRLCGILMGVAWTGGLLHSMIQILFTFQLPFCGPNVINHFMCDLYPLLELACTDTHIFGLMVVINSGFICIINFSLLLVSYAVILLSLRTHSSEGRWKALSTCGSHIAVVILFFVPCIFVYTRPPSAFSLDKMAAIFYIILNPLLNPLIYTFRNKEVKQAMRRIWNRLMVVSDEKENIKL
How it was run: as §1

OR4CG T76A = test system: OR4CG T76A
Chain of OR4CG T76A (as listed by the source, stated change not applied): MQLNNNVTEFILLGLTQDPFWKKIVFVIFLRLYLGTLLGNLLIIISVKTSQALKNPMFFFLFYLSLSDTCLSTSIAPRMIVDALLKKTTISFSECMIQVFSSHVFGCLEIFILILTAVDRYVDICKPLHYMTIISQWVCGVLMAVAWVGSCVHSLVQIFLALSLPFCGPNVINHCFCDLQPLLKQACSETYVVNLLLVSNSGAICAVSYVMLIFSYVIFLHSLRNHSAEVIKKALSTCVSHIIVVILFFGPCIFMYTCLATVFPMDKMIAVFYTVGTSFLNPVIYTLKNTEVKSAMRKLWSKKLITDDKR
How it was run: as §1

OR4D1 = test system: OR4D1
Chain of OR4D1 (as listed by the source): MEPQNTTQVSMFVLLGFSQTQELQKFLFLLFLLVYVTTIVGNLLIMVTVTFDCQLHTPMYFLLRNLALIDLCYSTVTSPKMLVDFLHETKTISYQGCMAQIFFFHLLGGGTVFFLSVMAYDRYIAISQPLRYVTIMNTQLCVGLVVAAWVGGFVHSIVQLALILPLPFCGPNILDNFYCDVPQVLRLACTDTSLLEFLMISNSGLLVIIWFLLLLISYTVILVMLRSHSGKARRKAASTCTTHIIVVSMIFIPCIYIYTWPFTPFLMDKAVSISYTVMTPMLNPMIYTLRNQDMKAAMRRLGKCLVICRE
How it was run: as §1

OR4D2 = test system: OR4D2
Chain of OR4D2 (as listed by the source): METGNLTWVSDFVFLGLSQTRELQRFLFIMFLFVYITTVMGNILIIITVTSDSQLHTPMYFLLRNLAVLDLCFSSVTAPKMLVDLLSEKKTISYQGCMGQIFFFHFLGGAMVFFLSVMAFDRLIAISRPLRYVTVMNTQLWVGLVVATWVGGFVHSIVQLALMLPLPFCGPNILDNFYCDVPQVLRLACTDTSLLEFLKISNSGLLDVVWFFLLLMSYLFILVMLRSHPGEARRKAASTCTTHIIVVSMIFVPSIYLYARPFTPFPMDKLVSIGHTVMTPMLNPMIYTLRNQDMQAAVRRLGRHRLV
How it was run: as §1

Measured: odorant receptor agonist call;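 also: active if original authors judged signal statistically different from baseline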

Chain of OR4D1 (Homo sapiens) (Q15615 whole entry): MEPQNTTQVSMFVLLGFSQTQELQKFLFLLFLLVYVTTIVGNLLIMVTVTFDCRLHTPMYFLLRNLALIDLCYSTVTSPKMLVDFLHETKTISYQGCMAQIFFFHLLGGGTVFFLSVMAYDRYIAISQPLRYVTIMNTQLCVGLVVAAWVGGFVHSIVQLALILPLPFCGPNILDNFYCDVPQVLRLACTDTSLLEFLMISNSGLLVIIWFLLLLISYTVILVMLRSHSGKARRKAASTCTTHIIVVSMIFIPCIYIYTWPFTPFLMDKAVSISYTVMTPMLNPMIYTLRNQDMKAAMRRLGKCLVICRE

Cc1c([N+](=O)[O-])c(C)c([N+](=O)[O-])c(C(C)(C)C)c1[N+](=O)[O-]
inactive: OR4D1 (Homo sapiens) | OR4D10 (Homo sapiens) | OR4D11 (Homo sapiens) | OR4D2 (Homo sapiens) | OR4D5 (Homo sapiens)

C=CCOC(=O)Cc1ccccc1
inactive: all assays above
